Measured values from ChEMBL document CHEMBL5058577, “EUbOPEN Chemogenomics Library 2 (Multiplex)” (2022).

System: U2OS
Test: Multiplex assay against U2OS
Format: toxicity, cell-based
Conditions: human
Procedure, shortened: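 Imaging took place on a CQ1 microscope at 37°C and 5% CO2 once compound had been added to live cells stained at seeding with Hoechst33342, BioTracker Green Microtubule Cytoskeleton Dye, MitoTracker Red and Annexin V Alexa Fluor 680. CellPathfinder machine-learning gating classed cells as Hoechst high-intensity objects or normal cells, classed normal cells as having healthy, pyknosed or fragmented nuclei, and classed pyknosed cells as mitotic or apoptotic. Tubulin, mitochondrial-mass and membrane-permeability phenotypes are per cents of the healthy-nucleus cells.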

[1] = 12 h, 1 µM, compound concentration 1 uM, replicate 1
[2] = 12 h, 1 µM, compound concentration 1 uM, replicate 2
[3] = 12 h, 10 µM, compound concentration 10 uM, replicate 1
[4] = 12 h, 10 µM, compound concentration 10 uM, replicate 2
[5] = 24 h, 1 µM, compound concentration 1 uM, replicate 1
[6] = 24 h, 1 µM, compound concentration 1 uM, replicate 2
[7] = 24 h, 10 µM, compound concentration 10 uM, replicate 1
[8] = 24 h, 10 µM, compound concentration 10 uM, replicate 2
[9] = 48 h, 1 µM, compound concentration 1 uM, replicate 1
[10] = 48 h, 1 µM, compound concentration 1 uM, replicate 2
[11] = 48 h, 10 µM, compound concentration 10 uM, replicate 1
[12] = 48 h, 10 µM, compound concentration 10 uM, replicate 2

For `CN(C)C(=O)Cn1cc(-c2ccc(-c3cncc4ccccc34)cc2)cn1`, the “Population Apoptotic (%)” value [1] was 68%, the “Population Fragmented Nuclei (%)” value [1] was 22% and the “Population Healthy Nuclei (%)” value [1] was 68%. For the same molecule, the “Population Hoechst High Intensity Objects (%)” value [1] was 3%, the “Population Membrane Permeable-Phenotype (%)” value [1] was 8% and the “Population Mitochondria Different-Phenotype (%)” value [1] was 4%. The “Population Mitotic Cells (%)” value [1] was 31%, the “Population Normal (%)” value [1] was 96% and the “Population Pyknosed Nuclei (%)” value [1] was 9%. The “Population Tubulin-Different-Phenotype (%)” value [1] was 5%, the “Total Cell Count” value [1] was 240 and the “Population Apoptotic (%)” value [2] was 69%. For the same molecule, the “Population Fragmented Nuclei (%)” value [2] was 18%, the “Population Healthy Nuclei (%)” value [2] was 69% and the “Population Hoechst High Intensity Objects (%)” value [2] was 0%. For the same molecule, the “Population Membrane Permeable-Phenotype (%)” value [2] was 6%, the “Population Mitochondria Different-Phenotype (%)” value [2] was 2% and the “Population Mitotic Cells (%)” value [2] was 30%. For the same molecule, the “Population Normal (%)” value [2] was 99%, the “Population Pyknosed Nuclei (%)” value [2] was 11% and the “Population Tubulin-Different-Phenotype (%)” value [2] was 3%. For the same molecule, the “Total Cell Count” value [2] was 110, the “Population Apoptotic (%)” value [3] was 66% and the “Population Fragmented Nuclei (%)” value [3] was 21%. The “Population Healthy Nuclei (%)” value [3] was 67%, the “Population Hoechst High Intensity Objects (%)” value [3] was 5% and the “Population Membrane Permeable-Phenotype (%)” value [3] was 20%. The “Population Mitochondria Different-Phenotype (%)” value [3] was 12%, the “Population Mitotic Cells (%)” value [3] was 33% and the “Population Normal (%)” value [3] was 94%. The “Population Pyknosed Nuclei (%)” value [3] was 10%, the “Population Tubulin-Different-Phenotype (%)” value [3] was 14% and the “Total Cell Count” value [3] was 205. For the same molecule, the “Population Apoptotic (%)” value [4] was 100%, the “Population Fragmented Nuclei (%)” value [4] was 18% and the “Population Healthy Nuclei (%)” value [4] was 75%. The “Population Hoechst High Intensity Objects (%)” value [4] was 3%, the “Population Membrane Permeable-Phenotype (%)” value [4] was 22% and the “Population Mitochondria Different-Phenotype (%)” value [4] was 19%. For the same molecule, the “Population Mitotic Cells (%)” value [4] was 0%, the “Population Normal (%)” value [4] was 96% and the “Population Pyknosed Nuclei (%)” value [4] was 5%. The “Population Tubulin-Different-Phenotype (%)” value [4] was 23%, the “Total Cell Count” value [4] was 98 and the “Population Apoptotic (%)” value [5] was 100%. The “Population Fragmented Nuclei (%)” value [5] was 21%, the “Population Healthy Nuclei (%)” value [5] was 69% and the “Population Hoechst High Intensity Objects (%)” value [5] was 3%. The “Population Membrane Permeable-Phenotype (%)” value [5] was 5%, the “Population Mitochondria Different-Phenotype (%)” value [5] was 2% and the “Population Mitotic Cells (%)” value [5] was 0%. For the same molecule, the “Population Normal (%)” value [5] was 96%, the “Population Pyknosed Nuclei (%)” value [5] was 8% and the “Population Tubulin-Different-Phenotype (%)” value [5] was 4%. The “Total Cell Count” value [5] was 278, the “Population Apoptotic (%)” value [6] was 90% and the “Population Fragmented Nuclei (%)” value [6] was 15%. For the same molecule, the “Population Healthy Nuclei (%)” value [6] was 76%, the “Population Hoechst High Intensity Objects (%)” value [6] was 1% and the “Population Membrane Permeable-Phenotype (%)” value [6] was 8%. The “Population Mitochondria Different-Phenotype (%)” value [6] was 6%, the “Population Mitotic Cells (%)” value [6] was 9% and the “Population Normal (%)” value [6] was 98%. For the same molecule, the “Total Cell Count” value [6] was 127, the “Population Apoptotic (%)” value [7] was 54% and the “Population Fragmented Nuclei (%)” value [7] was 25%. For the same molecule, the “Population Healthy Nuclei (%)” value [7] was 64%, the “Population Hoechst High Intensity Objects (%)” value [7] was 3% and the “Population Membrane Permeable-Phenotype (%)” value [7] was 19%. The “Population Mitochondria Different-Phenotype (%)” value [7] was 9%, the “Population Mitotic Cells (%)” value [7] was 45% and the “Population Normal (%)” value [7] was 96%. The “Population Pyknosed Nuclei (%)” value [7] was 9%, the “Population Tubulin-Different-Phenotype (%)” value [7] was 10% and the “Total Cell Count” value [7] was 244. The “Population Apoptotic (%)” value [8] was 80%, the “Population Fragmented Nuclei (%)” value [8] was 11% and the “Population Healthy Nuclei (%)” value [8] was 84%. For the same molecule, the “Population Hoechst High Intensity Objects (%)” value [8] was 2%, the “Population Membrane Permeable-Phenotype (%)” value [8] was 16% and the “Population Mitochondria Different-Phenotype (%)” value [8] was 15%. For the same molecule, the “Population Mitotic Cells (%)” value [8] was 20%, the “Population Normal (%)” value [8] was 97% and the “Population Pyknosed Nuclei (%)” value [8] was 4%. The “Population Tubulin-Different-Phenotype (%)” value [8] was 14%, the “Total Cell Count” value [8] was 110 and the “Population Apoptotic (%)” value [9] was 87%. The “Population Fragmented Nuclei (%)” value [9] was 18%, the “Population Healthy Nuclei (%)” value [9] was 69% and the “Population Hoechst High Intensity Objects (%)” value [9] was 2%. The “Population Membrane Permeable-Phenotype (%)” value [9] was 6%, the “Population Mitochondria Different-Phenotype (%)” value [9] was 3% and the “Population Mitotic Cells (%)” value [9] was 12%. For the same molecule, the “Population Normal (%)” value [9] was 97%, the “Population Pyknosed Nuclei (%)” value [9] was 12% and the “Population Tubulin-Different-Phenotype (%)” value [9] was 4%. For the same molecule, the “Total Cell Count” value [9] was 333, the “Population Apoptotic (%)” value [10] was 88% and the “Population Fragmented Nuclei (%)” value [10] was 20%. The “Population Healthy Nuclei (%)” value [10] was 67%, the “Population Hoechst High Intensity Objects (%)” value [10] was 3% and the “Population Membrane Permeable-Phenotype (%)” value [10] was 12%. For the same molecule, the “Population Mitochondria Different-Phenotype (%)” value [10] was 9%, the “Population Mitotic Cells (%)” value [10] was 11% and the “Population Normal (%)” value [10] was 96%. The “Population Pyknosed Nuclei (%)” value [10] was 11%, the “Population Tubulin-Different-Phenotype (%)” value [10] was 9% and the “Total Cell Count” value [10] was 163. The “Population Apoptotic (%)” value [11] was 74%, the “Population Fragmented Nuclei (%)” value [11] was 22% and the “Population Healthy Nuclei (%)” value [11] was 62%. For the same molecule, the “Population Hoechst High Intensity Objects (%)” value [11] was 2%, the “Population Membrane Permeable-Phenotype (%)” value [11] was 15% and the “Population Mitochondria Different-Phenotype (%)” value [11] was 8%. The “Population Mitotic Cells (%)” value [11] was 25%, the “Population Normal (%)” value [11] was 97% and the “Population Pyknosed Nuclei (%)” value [11] was 14%. For the same molecule, the “Population Tubulin-Different-Phenotype (%)” value [11] was 8%, the “Total Cell Count” value [11] was 302 and the “Population Apoptotic (%)” value [12] was 92%. The “Population Fragmented Nuclei (%)” value [12] was 21%, the “Population Healthy Nuclei (%)” value [12] was 68% and the “Population Membrane Permeable-Phenotype (%)” value [12] was 20%. For the same molecule, the “Population Mitochondria Different-Phenotype (%)” value [12] was 14%, the “Population Mitotic Cells (%)” value [12] was 7% and the “Population Pyknosed Nuclei (%)” value [12] was 9%. For the same molecule, the “Population Tubulin-Different-Phenotype (%)” value [12] was 16% and the “Total Cell Count” value [12] was 149.
